Reference: ChEMBL document CHEMBL3351669, “Oxidized derivatives of macroline, sarpagine, and pleiocarpamine alkaloids from Alstonia angustifolia” (J Nat Prod, 2014)
pIC50: −log10 of the molar value.

How the values were obtained:
Type in all cases: functional, cell-based
KB = experiment: Cytotoxicity against vincristine-sensitive human KB cells
Outline: (§1)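 Alkaloids tested alone, without vincristine, in parallel on vincristine-sensitive KB and vincristine-resistant KB/VJ300 cells. IC50 determined, in μg/mL.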

[1] = Cytotoxicity against vincristine-resistant human KB/VJ300 cells; outline: as §1
[2] = Cytotoxicity against multi-drug resistant human KB/VJ300 cells in presence of 0.1 ug/ml vincristine
Outline: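 Multidrug-resistance reversal test in vincristine-resistant KB/VJ300 cells. Test alkaloid is co-applied with vincristine at 0.1 μg/mL (0.12 μM). The IC50 of the test alkaloid is determined under this co-treatment, in μg/mL.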

Row | Structure (SMILES) | IC50 (KB) [mg/L] | IC50 [1] [mg/L] | pIC50 [2]
1 | CN1[C@H]2C[C@@H]3[C@@H](CO[C@@]4(C)OC(=O)C[C@@H]34)[C@@H]1Cc1c2n(C)c2ccccc12 | > 25 | > 25 | 
2 | COc1ccc2c(c1)c1c(n2C)[C@@H]2C[C@H]3C(=O)OC[C@H]3[C@H](C1)N2C | > 25 | > 25 | 
3 | C/C=C1\C(=O)OC[C@H]2[C@@H]3Cc4c(n(C)c5ccc(OC)cc45)[C@H](C[C@@H]12)N3 | > 25 | > 25 | 4.40
4 | CC(O)C[C@@H]1C[C@@H]2N3COC[C@H]1[C@@H]3C[C@]21C(=O)Nc2ccccc21 (some centres not stated) | > 25 | > 25 | 
5 | CC(O)C[C@@H]1C[C@@H]2N3COC[C@H]1[C@@H]3C[C@]21C(=O)N(C)c2ccccc21 (some centres not stated) | > 25 | > 25 | 
6 | CC(O)C[C@@H]1C[C@@H]2N[C@@H](C[C@]23C(=O)N(C)c2ccccc23)[C@@H]1CO (some centres not stated) | > 25 | > 25 | 
7 | C[C@H](O)C[C@@H]1C[C@@H]2N[C@@H](C[C@@]23C(=O)Nc2ccccc23)[C@@H]1CO | > 25 | > 25 | 
8 | CC(=O)O[C@@H]1[C@@H]2[C@@H]3C[C@H]4c5c(c6ccccc6n5C)C[C@@H]([C@@H]3CO[C@H]2C)N14 | > 25 | > 25 | 4.40
9 | C[C@H]1OC[C@@H]2[C@H]3C[C@H]4c5c(c6ccccc6n5C)C[C@@H]2[N+]4(C)[C@H](O)[C@H]31 | > 25 | > 25 | 
10 | C[C@@H]1OC[C@@H]2[C@H]3C[C@@H]4N([C@H](O)C13)[C@H]2C[C@@]41C(=O)N(C)c2ccccc21 | > 25 | > 25 | 
11 | C[C@H]1OC[C@@H]2[C@@H](C[C@H]3c4c(c5ccccc5n4C)C[C@@H]2N3C)[C@@H]1C=O | > 25 | > 25 | 
12 | C[C@@H]1OC[C@@H]2[C@@H](C[C@H]3c4[nH]c5ccccc5c4C[C@@H]2N3C)[C@@H]1CO | > 25 | > 25 | 
13 | C[C@@H]1OC[C@@H]2[C@@H](C[C@@H]3N[C@H]2Cc2c3n(C)c3ccccc23)[C@@H]1CO | > 25 | > 25 | 
14 | C[C@@H]1OC[C@@H]2[C@@H](C[C@@H]3N[C@H]2Cc2c3n(C)c3ccccc23)[C@H]1CO | > 25 | > 25 | 
15 | COc1ccc2c(c1)c1c(n2C)[C@@H]2C[C@H]3[C@@H](CO)[C@H](C)OC[C@H]3[C@H](C1)N2C | > 25 | > 25 | 
16 | CC(=O)C1=COC[C@@H]2[C@H]1C[C@H]1c3[nH]c4ccccc4c3C[C@@H]2N1C | > 25 | > 25 | 
17 | CC1=C(C=O)[C@@H]2C[C@H]3c4[nH]c5ccccc5c4C[C@@H]([C@@H]2CO1)N3C | > 25 | > 25 | 
18 | C/C=C1/CN2CC[C@]3(O)c4ccccc4N4[C@H](C(=O)OC)[C@H]1C[C@H]2[C@@H]43 | > 25 | > 25 | 
19 | C/C=C1/CN2CC[C@@]3(O)c4ccccc4N4[C@H](C(=O)OC)[C@H]1C[C@H]2[C@@H]43 | > 25 | > 25 | 
20 | C/C=C1/CN2CC(=O)c3c4n(c5ccccc35)[C@H](C(=O)OC)[C@H]1C[C@@H]42 | > 25 | > 25 | 
21 | C[C@H](O)C1=CN2[C@H]3C[C@H]1[C@@H](CO)[C@@H]2C[C@@]31C(=O)N(C)c2ccccc21 | > 25 | > 25 | 

Row | Structure (SMILES) | IC50 (KB) [mg/L] | IC50 [1] [mg/L] | pIC50 [2]
22 | C/C=C1/CN2[C@H]3C[C@H]1C(CO)[C@@H]2C[C@]31Nc2ccccc2C1=O (some centres not stated) | > 25 | > 25 | 
23 | CN1[C@H]2C[C@H]3C(=O)OC[C@H]3[C@@H]1Cc1c2n(C)c2ccccc12 | > 25 | > 25 | 
24 | CC(=O)C[C@@H]1C[C@H]2c3c(c4ccccc4n3C)C[C@@H]([C@@H]1CO)N2C | > 25 | > 25 | 
25 | C/C=C1\C(=O)OC[C@H]2[C@@H]3Cc4c(n(C)c5ccccc45)[C@H](C[C@@H]12)N3 | > 25 | > 25 | 
26 | C[C@H](O)C[C@H]1C[C@@H]2N3COC[C@@H]1[C@@H]3CC21C(=O)N(C)c2ccccc21 (some centres not stated) | > 25 | > 25 | 
27 | CC(=O)C[C@@H]1C[C@@H]2N3[C@@H](C)OC[C@H]1[C@@H]3C[C@]21C(=O)N(C)c2ccccc21 | > 25 | > 25 | 
28 | CC(=O)C1=COC[C@H]2[C@@H]3C[C@]4(C(=O)N(C)c5ccccc54)[C@H](C[C@@H]12)N3 | > 25 | > 25 | 
29 | CC(=O)C1=COC[C@H]2[C@@H]3C[C@]4(C(=O)Nc5ccccc54)[C@H](C[C@@H]12)N3 | > 25 | > 25 | 
30 | C[C@H](O)C[C@@H]1C[C@@H]2N[C@@H](C[C@@]23C(=O)N(C)c2ccccc23)[C@@H]1CO | > 25 | > 25 | 
31 | C[C@@H]1OC[C@@H]2[C@H]3C[C@H]4c5c(c6ccccc6n5C)C[C@@H]2N4[C@H](O)[C@H]31 | > 25 | > 25 | 4.40
32 | C[C@@H]1OC[C@@H]2[C@@H](C[C@H]3c4c(c5ccccc5n4C)C[C@@H]2N3C)[C@@H]1CO | > 25 | > 25 | 
33 | C[C@@H]1OC[C@@H]2[C@@H](C[C@H]3c4[nH]c5ccccc5c4C[C@@H]2N3C)[C@H]1CO | > 25 | > 25 | 
34 | C/C=C1/CN2CCc3c4n(c5ccccc35)[C@H](C(=O)OC)[C@H]1C[C@@H]42 | > 25 | > 25 | 4.40
35 | C[C@H](O)C1=CN2[C@H]3C[C@H]1[C@@H](CO)[C@@H]2Cc1c3n(C)c2ccccc12 | > 25 | > 25 | 
36 | C/C=C1/CN2[C@H]3C[C@H]1C(CO)[C@@H]2Cc1c3[nH]c2ccccc12 (some centres not stated) | > 25 | > 25 | 
37 | CC(=O)C(CC(=O)O)[C@@H]1C[C@H]2c3c(c4ccccc4n3C)C[C@@H]([C@@H]1CO)N2C (some centres not stated) | > 25 | > 25 | 
38 | CC1=C(C=O)[C@@H]2C[C@H]3c4c(c5ccccc5n4C)C[C@@H]([C@@H]2CO1)N3C [ALSTONERINAL] | > 25 | > 25 | 
39 | CC(=O)C1=COC[C@@H]2[C@H]1C[C@H]1c3c(c4ccccc4n3C)C[C@@H]2N1C [ALSTONERINE] | > 25 | > 25 | 5.00
40 | C[C@@H]1OC[C@@H]2[C@@H](C[C@H]3c4c(c5ccccc5n4C)C[C@@H]2N3C)[C@H]1CO [MACROCARPINE B] | > 25 | > 25 | 
41 | C[C@@H]1OC[C@@H]2[C@@H](C[C@H]3c4c(c5ccccc5n4C)C[C@@H]2N3C)[C@@H]1C=O [Talcarpine] | > 25 | > 25 | 
